Test results taken from ChEMBL document CHEMBL1124984, “Benzophenone dicarboxylic acid antagonists of leukotriene B4. 2. Structure-activity relationships of the lipophilic side chain” (J Med Chem, 1990).

Key:
[1] = target: T1, Leukotriene B4 receptor (Homo sapiens) (UniProt Q9NPC1+Q15722); assay: Antagonistic activity against Leukotriene B4 receptor by using [3H]- LTB4 as a radioligand at a concentration of 10e-6 M; type: functional
Method in brief: (§1)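 Neutrophil suspensions (≥90% neutrophils, ≥90% viable) at 2 × 10^7 cells/mL in Hanks' balanced salt solution with 0.1% ovalbumin. Cells were incubated 10 min at 4 °C with compound in DMSO and [3H]LTB4 added as a 2.65 nM solution. Cells were spun 2 min through dibutyl/dinonyl phthalate (7:2) and the pellet counted by scintillation. Nonspecific binding was measured with >2000-fold excess unlabeled ligand. Results are % inhibition of specific binding, mean of ≥3 replicates.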

[2] = target: T1, Leukotriene B4 receptor (Homo sapiens); assay: Antagonistic activity against Leukotriene B4 receptor by using [3H]- LTB4 as a radioligand at a concentration of 10e-5 M; type: functional; method in brief: as §1
[3] = target: T1, Leukotriene B4 receptor (Homo sapiens); assay: Antagonistic activity against Leukotriene B4 receptor by using [3H]- LTB4 as a radioligand at a concentration of 10e-7 M; type: functional; method in brief: as §1
[4] = target: T1, Leukotriene B4 receptor (Homo sapiens); assay: Antagonistic activity against Leukotriene B4 receptor by using [3H]- LTB4 as a radioligand at a concentration of 10e-8 M; type: functional; method in brief: as §1
[5] = target: T2, Leukotriene B4 receptor 1 (Homo sapiens, UniProt Q15722); assay: Inhibition of binding of B4 (LTB4) to Leukotriene B4 receptor on intact human neutrophils at a concentration of 10e -8M.; method in brief: as §1
[6] = target: T2, Leukotriene B4 receptor 1; assay: Inhibition of binding of B4 (LTB4) to its Leukotriene B4 receptor on intact human neutrophils at a concentration of 10e -7M.; method in brief: as §1
[7] = target: T2, Leukotriene B4 receptor 1; assay: Inhibition of specific binding of [3H]LTB4 to Leukotriene B4 receptor in human neutrophils

T1 sequence (Q15722 whole entry, looked up): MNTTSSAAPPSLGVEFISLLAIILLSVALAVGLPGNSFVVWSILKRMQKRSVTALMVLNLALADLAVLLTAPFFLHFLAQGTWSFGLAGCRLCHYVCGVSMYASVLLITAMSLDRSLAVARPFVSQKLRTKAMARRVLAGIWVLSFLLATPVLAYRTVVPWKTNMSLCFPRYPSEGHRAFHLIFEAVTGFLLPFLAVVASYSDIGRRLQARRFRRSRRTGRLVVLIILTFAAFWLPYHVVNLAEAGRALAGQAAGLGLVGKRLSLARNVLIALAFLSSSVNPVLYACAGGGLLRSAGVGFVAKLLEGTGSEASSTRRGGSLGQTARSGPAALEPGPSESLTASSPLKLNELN
T1 sequence (Q9NPC1 whole entry, looked up): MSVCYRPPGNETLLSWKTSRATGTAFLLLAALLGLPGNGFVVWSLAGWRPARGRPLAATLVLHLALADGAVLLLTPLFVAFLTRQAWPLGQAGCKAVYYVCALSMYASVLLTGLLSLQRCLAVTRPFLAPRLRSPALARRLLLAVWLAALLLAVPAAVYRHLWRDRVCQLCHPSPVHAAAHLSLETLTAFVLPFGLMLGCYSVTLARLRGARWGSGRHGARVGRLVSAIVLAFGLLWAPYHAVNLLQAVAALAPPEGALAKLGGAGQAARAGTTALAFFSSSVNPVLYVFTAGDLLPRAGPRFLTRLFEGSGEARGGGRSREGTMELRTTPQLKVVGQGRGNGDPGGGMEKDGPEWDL
T2 sequence (Q15722 whole entry): as the sequence (Q15722 whole entry, looked up) above

Structure (SMILES)	inhibition [1] [%]	inhibition [2] [%]	inhibition [3] [%]	inhibition [4] [%]	inhibition [5] [%]	inhibition [6] [%]	IC50 [7] [µM]
O=C(O)CCc1cc(C(=O)c2cccc(C(=O)O)c2)ccc1OCCCc1ccccc1	19	60	–	–	–	–	–
O=C(O)CCc1cc(C(=O)c2cccc(C(=O)O)c2)ccc1OCCCCc1cccs1	–	72	–	–	–	–	–
COc1ccc(/C=C/CCCCOc2ccc(C(=O)c3cccc(C(=O)O)c3)cc2CCC(=O)O)c(OC)c1	96	100	66	20	–	–	–
COc1ccc(CCCCCCOc2ccc(C(=O)c3cccc(C(=O)O)c3)cc2CCC(=O)O)cc1	96	100	68	18	–	–	–
O=C(O)CCc1cc(C(=O)c2cccc(C(=O)O)c2)ccc1OCCCCSc1ccccc1	29	89	–	–	–	–	–
O=C(O)CCc1cc(C(=O)c2cccc(C(=O)O)c2)ccc1OCCCCc1ccccc1	21	78	–	–	–	–	–
COc1ccc(C#CCCCCOc2ccc(C(=O)c3cccc(C(=O)O)c3)cc2CCC(=O)O)cc1	90	100	45	9	–	–	–
O=C(O)CCc1cc(C(=O)c2cccc(C(=O)O)c2)ccc1OCCCCCCc1ccccc1	85	100	–	–	14	36	–
CCCCCCCCCCOc1ccc(C(=O)c2cccc(C(=O)O)c2)cc1CCC(=O)O	60	95	–	–	–	7	–
CCCCCCCCOc1ccc(C(=O)c2cccc(C(=O)O)c2)cc1CCC(=O)O	35	87	–	–	0	0	–
O=C(O)CCc1cc(C(=O)c2cccc(C(=O)O)c2)ccc1OCCCCOc1ccccc1	16	67	–	–	–	–	–
COc1ccccc1CCCCCCOc1ccc(C(=O)c2cccc(C(=O)O)c2)cc1CCC(=O)O	91	100	3	5	–	–	–
O=C(O)CCc1cc(C(=O)c2cccc(C(=O)O)c2)ccc1OCCCC[S+]([O-])c1ccccc1 (stereo not drawn)	0	22	–	–	–	–	–
COc1ccccc1/C=C/CCCCOc1ccc(C(=O)c2cccc(C(=O)O)c2)cc1CCC(=O)O	100	100	88	25	–	–	–
O=C(O)CCc1cc(C(=O)c2cccc(C(=O)O)c2)ccc1OCCCCCCc1ccc(O)cc1	90	100	43	6	–	–	–
O=C(O)CCc1cc(C(=O)c2cccc(C(=O)O)c2)ccc1OCCc1ccccc1	3	37	–	–	–	–	–
CCCCCCOc1ccc(C(=O)c2cccc(C(=O)O)c2)cc1CCC(=O)O	10	56	–	–	0	0	–
COc1ccc(C(=O)c2cccc(C(=O)O)c2)cc1CCC(=O)O	7	0	–	–	–	–	–

Structure (SMILES)	inhibition [1] [%]	inhibition [2] [%]	inhibition [3] [%]	inhibition [4] [%]	inhibition [5] [%]	inhibition [6] [%]	IC50 [7] [µM]
CC(=O)c1ccc(CCCCCCOc2ccc(C(=O)c3cccc(C(=O)O)c3)cc2CCC(=O)O)cc1	90	–	46	11	–	–	–
COc1ccc(/C=C/CCCCOc2ccc(C(=O)c3cccc(C(=O)O)c3)cc2CCC(=O)O)cc1	95	100	88	40	–	–	0.0132
O=C(O)CCc1cc(C(=O)c2cccc(C(=O)O)c2)ccc1OCCCCCCc1ccc(Cl)cc1	93	100	42	15	–	–	–
CCOc1ccc(C(=O)c2cccc(C(=O)O)c2)cc1CCC(=O)O	0	0	–	–	0	0	–
O=C(O)CCc1cc(C(=O)c2cccc(C(=O)O)c2)ccc1OCCCCS(=O)(=O)c1ccccc1	4	18	–	–	–	–	–
CCCCCCCCCCCCCCOc1ccc(C(=O)c2cccc(C(=O)O)c2)cc1CCC(=O)O	29	73	–	–	0	0	–
COc1cccc(CCCCCCOc2ccc(C(=O)c3cccc(C(=O)O)c3)cc2CCC(=O)O)c1	89	95	46	–	–	–	–
C[S+]([O-])c1ccc(/C=C/CCCCOc2ccc(C(=O)c3cccc(C(=O)O)c3)cc2CCC(=O)O)cc1 (stereo not drawn)	95	99	86	36	–	–	–
CSc1ccc(/C=C/CCCCOc2ccc(C(=O)c3cccc(C(=O)O)c3)cc2CCC(=O)O)cc1	79	100	18	–	–	–	–
Cc1ccc(/C=C/CCCCOc2ccc(C(=O)c3cccc(C(=O)O)c3)cc2CCC(=O)O)cc1	96	–	73	24	–	–	–
COc1ccc(/C=C\CCCCOc2ccc(C(=O)c3cccc(C(=O)O)c3)cc2CCC(=O)O)cc1	76	90	31	0	–	–	–
O=C(O)CCc1cc(C(=O)c2cccc(C(=O)O)c2)ccc1OCCCC/C=C/c1ccccc1	92	100	34	3	–	–	–
CS(=O)(=O)c1ccc(/C=C/CCCCOc2ccc(C(=O)c3cccc(C(=O)O)c3)cc2CCC(=O)O)cc1	89	98	60	31	–	–	–
O=C(O)CCc1cc(C(=O)c2cccc(C(=O)O)c2)ccc1OCCCCCCCCCCc1ccccc1	–	–	28	0	–	–	–
O=C(O)CCc1cc(C(=O)c2cccc(C(=O)O)c2)ccc1OCCCCCCc1ccc(F)cc1	77	100	22	6	–	–	–
COc1cccc(/C=C/CCCCOc2ccc(C(=O)c3cccc(C(=O)O)c3)cc2CCC(=O)O)c1	91	99	49	13	–	–	–
O=C(O)CCc1cc(C(=O)c2cccc(C(=O)O)c2)ccc1OCc1ccccc1	3	31	–	–	–	–	–
